Reference: ChEMBL document CHEMBL1667727, “Sesquiterpenes from Chloranthus japonicus” (J Nat Prod, 2011)

Experiments:
Assay type in all cases: functional, cell-based
[1] = tested on: MCF7; experiment: Cytotoxicity against human MCF7 cells by MTT assay
Summary of the method: (§1)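 In vitro cytotoxicity testing against a panel of eight cultured human tumor lines. Tissue origins: Lovo (colorectal cancer), Hepg2 (hepatoma), OSRC-2 (renal carcinoma), A549 (lung epithelial carcinoma), SKOV3 (ovarian carcinoma), HeLa (cervical cancer), MCF-7 (breast cancer) and SGC-7901 (gastric adenocarcinoma).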

[2] = tested on: HeLa; experiment: Cytotoxicity against human HeLa cells by MTT assay; summary of the method: as §1
[3] = tested on: A549; experiment: Cytotoxicity against human A549 cells by MTT assay; summary of the method: as §1
[4] = tested on: LoVo; experiment: Cytotoxicity against human LoVo cells by MTT assay; summary of the method: as §1
[5] = tested on: SK-OV-3; experiment: Cytotoxicity against human SKOV3 cells by MTT assay; summary of the method: as §1
[6] = tested on: SGC-7901; experiment: Cytotoxicity against human SGC7901 cells by MTT assay; summary of the method: as §1
[7] = tested on: HepG2; experiment: Cytotoxicity against human HepG2 cells by MTT assay; summary of the method: as §1
[8] = tested on: OS-RC-2; experiment: Cytotoxicity against human OS-RC2 cells by MTT assay; summary of the method: as §1

Measured: IC50

CC1=C2C[C@@H]3[C@@](C)(C[C@]2(O)OC1=O)[C@H](O)CC[C@@]3(C)O [CHLORAEUDOLIDE]
> 10 µM: [1] | [2] | [3] | [4] | [5] | [6] | [7] | [8]

CC1=C2[C@H](O)C3=C(C=O)[C@H]4C[C@H]4[C@]3(C)C[C@@H]2OC1=O [CHLORAJAPOLIDE A]
> 10 µM: [1] | [2] | [3] | [4] | [5] | [6] | [7] | [8]

CC1=C2[C@@H]3O[C@H](O)C4=C3[C@@](C)(C[C@@H]2OC1=O)[C@@H]1C[C@H]41 [CHLORAJAPOLIDE B]
> 10 µM: [1] | [2] | [3] | [4] | [5] | [6] | [7] | [8]

CC1=C2CC3=C(CO)[C@H]4C[C@H]4[C@]3(C)C[C@@H]2OC1=O [CHLORAJAPOLIDE C]
> 10 µM: [1] | [2] | [3] | [4] | [5] | [6] | [7] | [8]

CC1=C2C[C@@H]3[C@@](C)(C[C@@H]2OC1=O)[C@@H]1C[C@@H]1[C@]3(O)CO [CHLORAJAPOLIDE D]
> 10 µM: [1] | [2] | [3] | [4] | [5] | [6] | [7] | [8]

CO[C@@]12OC(=O)C(CO)=C1C[C@H]1[C@H](COC(C)=O)[C@H]3C[C@H]3[C@]1(C)[C@@H]2O [CHLORAJAPOLIDE E]
> 10 µM: [1] | [2] | [3] | [4] | [5] | [6] | [7] | [8]

C/C=C(\C)C(=O)OC[C@@]1(O)C2[C@@H](O)C3=C(COC(=O)CCC(=O)OC)C(=O)O[C@@]34[C@@H]3C5=C(C[C@H]4[C@@]2(C)[C@@H]2C[C@@H]21)[C@H]1C[C@H]1[C@]5(C)[C@@H](O)C(=O)/C3=C(/C)C(=O)OC (some centres undefined) [CHLORAJAPONOL]
> 10 µM: [1] | [2] | [3] | [4] | [5] | [6] | [7] | [8]

C=C1[C@H]2C[C@H]2[C@]2(C)C[C@]3(O[C@@H]4O[C@H](CO)[C@@H](O)[C@H](O)[C@H]4O)OC(=O)C(C)=C3C[C@@H]12 [CHLORAJAPOSIDE]
> 10 µM: [1] | [2] | [3] | [4] | [5] | [6] | [7] | [8]
